Consider 14 compounds from ChEMBL document CHEMBL1136140, “Tripeptide inhibitors of Yersinia protein-tyrosine phosphatase” (Bioorg Med Chem Lett, 2003).

The target in test [1] is T1, Tyrosine-protein phosphatase non-receptor type 1 (Homo sapiens, UniProt P18031).
T1 sequence (P18031 whole entry): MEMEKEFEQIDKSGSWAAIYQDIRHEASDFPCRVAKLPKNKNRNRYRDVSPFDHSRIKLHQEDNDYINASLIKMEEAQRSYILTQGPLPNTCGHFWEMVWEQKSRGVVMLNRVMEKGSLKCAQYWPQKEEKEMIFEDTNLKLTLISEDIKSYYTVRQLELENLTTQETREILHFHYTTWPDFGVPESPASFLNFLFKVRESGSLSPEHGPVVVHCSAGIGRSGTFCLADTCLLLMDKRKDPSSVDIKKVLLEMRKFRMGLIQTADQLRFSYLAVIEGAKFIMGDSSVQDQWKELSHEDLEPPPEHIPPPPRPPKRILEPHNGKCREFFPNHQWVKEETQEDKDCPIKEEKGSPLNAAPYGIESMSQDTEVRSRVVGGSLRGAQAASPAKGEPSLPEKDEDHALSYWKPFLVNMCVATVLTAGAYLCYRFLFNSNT
Description: Inhibition of human Protein-tyrosine phosphatase 1B expressed in Escherichia coli BL21 (DE3) cells. Summed up: (§1)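 Recombinant enzymes made in E. coli BL21(DE3) and purified as published previously. Assay run at 30 °C, pH 7.0, in 50 mM 3,3-dimethylglutarate, 1 mM EDTA, ionic strength brought to 150 mM with NaCl. Substrate pNPP fixed at each enzyme's Km. Enzyme added to start, NaOH quench, A405 read. Six to eight inhibitor concentrations used. IC50 obtained by fitting relative activity to a four-parameter slope-factor equation.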

Test [2] has as its target Secreted effector protein (Yersinia pestis, UniProt O68720). Description: Inhibition of Tyrosine phosphatase from Yersinia pestis expressed in Escherichia coli BL21 (DE3) cells. Summed up:
as §1

In test [3] the target is T1, Tyrosine-protein phosphatase non-receptor type 1. Description: Inhibitory potency against human Protein-tyrosine phosphatase 1B expressed in Escherichia coli BL21 (DE3) cells. Summed up:
as §1

The structures appear in SMILES notation. Square brackets hold non-standard residues; d marks the D form. Peptide text beside a SMILES is read from it. * marks the point of attachment. F2Pmp = N[C@@H](Cc1ccc(C(F)(F)P(=O)(O)O)cc1)C(=O)O; Fmoc = O=C(OCC1c2ccccc2-c2ccccc21)*; OBn = c1ccc(CO*)cc1

Sequence of Secreted effector protein (O68720 whole entry): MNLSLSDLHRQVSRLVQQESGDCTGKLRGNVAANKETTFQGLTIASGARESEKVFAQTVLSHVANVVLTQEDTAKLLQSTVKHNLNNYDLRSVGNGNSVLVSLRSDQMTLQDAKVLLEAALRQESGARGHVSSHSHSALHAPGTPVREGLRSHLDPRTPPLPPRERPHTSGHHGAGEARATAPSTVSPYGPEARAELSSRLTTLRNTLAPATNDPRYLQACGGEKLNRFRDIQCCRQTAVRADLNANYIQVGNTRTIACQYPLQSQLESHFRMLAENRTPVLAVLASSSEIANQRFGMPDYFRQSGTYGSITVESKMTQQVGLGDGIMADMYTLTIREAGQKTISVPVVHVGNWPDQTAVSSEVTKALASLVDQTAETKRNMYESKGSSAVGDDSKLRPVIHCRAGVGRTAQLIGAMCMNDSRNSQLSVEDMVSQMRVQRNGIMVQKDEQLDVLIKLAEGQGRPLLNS

Turning to `CC(C)C[C@H](NC(=O)[C@H](Cc1ccc(OC(C(=O)O)C(=O)O)cc1)NC(=O)[C@H](CCC(=O)OCc1ccccc1)NC(=O)OCC1c2ccccc2-c2ccccc21)C(N)=O`, the IC50 in test [1] is 116 µM; in test [2], 82 µM.

As for `CC(C)C[C@H](NC(=O)[C@H](Cc1ccc(OCC(=O)O)c(C(=O)O)c1)NC(=O)[C@H](CCC(=O)OCc1ccccc1)NC(=O)OCC1c2ccccc2-c2ccccc21)C(N)=O`, the IC50 in test [1] was found to be 8.3 µM; in test [2], 10.5 µM.

Take `CC(C)C[C@H](NC(=O)[C@H](Cc1ccc(C(F)(C(=O)O)C(=O)O)cc1)NC(=O)[C@H](CCC(=O)O)NC(=O)OCC1c2ccccc2-c2ccccc21)C(N)=O`: the IC50 in test [1] was 0.7 µM; in test [2], above 800 µM.

As to `CC(C)C[C@H](NC(=O)[C@H](Cc1ccc(C(C(=O)O)C(=O)O)cc1)NC(=O)[C@H](CCC(=O)O)NC(=O)OCC1c2ccccc2-c2ccccc21)C(N)=O`, the IC50 in test [1] was 0.8 µM; in test [2], above 800 µM.

As for `CC(C)C[C@H](NC(=O)[C@H](Cc1ccc(C(F)(C(=O)O)C(=O)O)cc1)NC(=O)[C@H](CCC(=O)OCc1ccccc1)NC(=O)OCC1c2ccccc2-c2ccccc21)C(N)=O`, the IC50 in test [1] and in test [2] was 3.1 µM each time.

`CC(C)C[C@H](NC(=O)[C@H](Cc1ccc(CC(=O)O)c(O)c1)NC(=O)[C@H](CCC(=O)O)NC(=O)OCC1c2ccccc2-c2ccccc21)C(N)=O`: the IC50 in test [1] was 4 µM; in test [2], above 800 µM.

Turning to `CC(C)C[C@H](NC(=O)[C@H](Cc1ccc(CC(=O)O)c(C(=O)O)c1)NC(=O)[C@H](CCC(=O)O)NC(=O)OCC1c2ccccc2-c2ccccc21)C(N)=O`, the IC50 in test [1] is 0.7 µM; in test [2], above 800 µM.

Take `CC(C)C[C@H](NC(=O)[C@H](Cc1ccc(C(F)(F)C(=O)O)cc1)NC(=O)[C@H](CCC(=O)O)NC(=O)OCC1c2ccccc2-c2ccccc21)C(N)=O`: the half-maximal inhibitory concentration (IC50) is 1.4 µM in test [1] and above 800 µM in test [2].

For the compound `CC(C)C[C@H](NC(=O)[C@H](Cc1ccc(C(F)(F)P(=O)(O)O)cc1)NC(=O)[C@H](CCC(=O)OCc1ccccc1)NC(=O)OCC1c2ccccc2-c2ccccc21)C(N)=O` (Fmoc-Glu(OBn)-[F2Pmp]-Leu-NH2), the IC50 in test [1] was determined as 1.41 µM; in test [2], 5.2 µM.

In the case of `CC(C)C[C@H](NC(=O)[C@H](Cc1ccc(OCC(=O)O)cc1)NC(=O)[C@H](CCC(=O)OCc1ccccc1)NC(=O)OCCc1ccccc1)C(N)=O`, the IC50 was 58.2 µM in test [1] and 8 µM in test [2].

In the case of `CC(C)C[C@H](NC(=O)[C@H](Cc1ccc(OC(C(=O)O)C(=O)O)cc1)NC(=O)[C@H](CCC(=O)O)NC(=O)OCC1c2ccccc2-c2ccccc21)C(N)=O`, the IC50 in test [2] is above 800 µM. For the same compound, the affinity in test [3] corresponds to a Ki of 29 µM.

As for `CC(C)C[C@H](NC(=O)[C@H](Cc1ccc(CC(=O)O)c(C(=O)O)c1)NC(=O)[C@H](CCC(=O)OCc1ccccc1)NC(=O)OCC1c2ccccc2-c2ccccc21)C(N)=O`, the IC50 in test [1] stood at 44 µM; in test [2], 142 µM.

Regarding `CC(C)C[C@H](NC(=O)[C@H](Cc1ccc(OC(F)(C(=O)O)C(=O)O)cc1)NC(=O)[C@H](CCC(=O)OCc1ccccc1)NC(=O)OCC1c2ccccc2-c2ccccc21)C(N)=O`, the IC50 amounted to 1.5 µM in test [1] and 2.9 µM in test [2].

Consider `CC(C)C[C@H](NC(=O)[C@H](Cc1ccc(OCC(=O)O)c(C(=O)O)c1)NC(=O)[C@H](CCC(=O)O)NC(=O)OCC1c2ccccc2-c2ccccc21)C(N)=O`, for which the half-maximal inhibitory concentration (IC50) was 54.7 µM in test [1] and above 100 µM in test [2].
